Only some compounds are listed: those with a hit (about 2.7% of all), similar ones and a draw of the others.
S100A4 inh HTS – inhibitors of S100A4-myosin IIA peptide binding, primary screen, biochemical, fluorescence polarization, TAMRA-MyoIIA peptide; inhibition, % at 10.7 µM; 360,000 compounds, 0.14% hits; AID 652163, 2013;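 active means mean inhibition of at least 70% across replicates, with every replicate also reaching that level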
Target sequence (P26447 whole entry, looked up): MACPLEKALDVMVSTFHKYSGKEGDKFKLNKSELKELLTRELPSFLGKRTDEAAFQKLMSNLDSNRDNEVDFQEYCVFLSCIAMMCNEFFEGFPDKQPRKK
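incubation = readout 5 min after mixing, signal stable up to 60 min | system = S100A4 monomer protein | buffer or medium = HEPES pH 7.2 with CaCl2, KCl, NaCl, DTT, Triton | benchmarks = neutral control DMSO, positive control TFP | also added = fluorescent myosin IIA peptide, 5 nM | compound dosing = one concentration per compound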
FGF22 binding-1 – binders of human FGF22 protein, primary screen, FGF22 synaptogenesis inhibitor project, biophysical, thermal shift, single point; recombinant FGF22 thermal shift, SYPRO orange fluorescence; percent of sucrose octasulfate shift, DMSO zero; activity (Tm shift, normalised), % at 9.99 µM; 340,000 compounds, 1.5% hits; AID 651658, 2012;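 active means mean Tm shift, scaled 0 neutral to 100 positive control, at about 1.3% or above, every replicate too, limit read from the data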
Target sequence (Q9HCT0 whole entry, looked up): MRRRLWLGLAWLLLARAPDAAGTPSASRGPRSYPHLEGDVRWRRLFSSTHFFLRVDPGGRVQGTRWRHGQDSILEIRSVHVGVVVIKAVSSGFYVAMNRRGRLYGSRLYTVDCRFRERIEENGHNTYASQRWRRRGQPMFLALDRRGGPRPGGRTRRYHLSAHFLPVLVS
CFTR F508del cor – F508del CFTR correction, initial screen, CFBE line, single point; CFBE cells, YFP halide quenching; stimulated with forskolin plus potentiator P3; % fluorescence drop versus neutral controls; activity (quench increase), % at 7.58 µM; 350,000 compounds, 0.36% hits; AID 720511, 2013;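 active means mean added fluorescence quench of at least 8% versus neutral control, with both replicates also reaching 8%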;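 further: cells transiently co-express mutant CFTR-F508del with the halide-sensitive YFP; corrector assay measuring rescue of mutant channel to the surface after 24 h compound exposure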
Env fusion inh – inhibitors of HIV-1 Env-driven cell-cell fusion, primary screen, HeLa-JRFL effector, CEM21 target cells, luciferase; inhibition, % at 12.3 µM; 360,000 compounds, 1.1% hits; AID 651610, 2012;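 active means mean replicate inhibition score of at least 50 and every replicate individually at or above 50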;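 further: 0% = plate neutral controls and 100% = maraviroc near 300 nM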
E-selectin induc – E-selectin induction in HUVECs, primary screen, imaging, HUVEC, immunofluorescence imaging, single point; P16581; activation, % at 7.58 µM; AID 686992, 2013; normalized: neutral wells 0, TNF-alpha wells 100; 260,000 compounds, 0.37% hits;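 active means mean E-selectin-positive cell signal at least 10% of the positive control, reached in at least 60% of replicates, without over 20% cell loss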
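System: HUVEC / Compound: single concentration / Signal: immunofluorescence imaging / Read-out: percent E-selectin-positive cells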
FGF22 binding-2 – binders of human FGF22 protein, dose response, FGF22 synaptogenesis inhibitor project, biophysical, thermal shift, cherry-pick retest. 1,000 compounds, 2% hits. thermal shift activity, °C (ΔTm) at 38 µM. recombinant FGF22 thermal shift, SYPRO orange fluorescence. shares compounds with FGF22 binding-1;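 active means fitted rise in melting shift crosses a set limit at or below the top valid dose tested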
TSA no protein – compound-only thermal shift signal without protein, dose response, artefact control for FGF22 binder project, biochemical, cherry-picked samples, RT-PCR instrument | shares compounds with FGF22 binding-1 | compound-only SYPRO orange thermal shift counter-screen, no protein | AC50, µM (series often up to 38 µM) | 1,000 compounds, 2% hits | AID 743019, 2013;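 active means rising signal whose fitted curve reaches the 0.54 level within the top valid dose, showing a melting point, actives reach about 13 µM in these data; inactive means the rest, including activity in the opposite direction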; further: value is where the raw curve crosses a fixed level and not half-maximal
Active calls of the source: *; i = inactive; x = not tested or not shown; [ ] = another dose, or the depositor's remark.

SMILES	S100A4 inh HTS	FGF22 binding-1	CFTR F508del cor	Env fusion inh	E-selectin induc	FGF22 binding-2	TSA no protein
CN(C)CC(=O)N[C@H]1CC[C@H](CCn2cc(C3CC3)nn2)O[C@@H]1CO	-2	0	1	-14[16.7 µM]	0	x	x
COc1ccc(C#Cc2ccc([C@@H]3[C@H]4CN(C(=O)c5ccc(F)cc5)CC(=O)N4[C@H]3CO)cc2)cc1	16	x	3	x	0	x	x
O=C(NC(=S)Nc1nc(-c2ccccc2)cs1)c1cncc(Br)c1	-3	0	0	x	x	x	x
O=C(Cn1[nH]c(=O)c2ccccc2c1=O)Nc1cccnc1	4	2.2*	1	-13	0	0.082	i
Cc1ccccc1-c1ccccc1[C@@H]1[C@@H](C#N)N(C(=O)c2ccccc2)[C@H]1CO	1	1.3*	-1	x	0	-0.035	i
C[C@H]1CCCCO[C@H](CN(C)C(=O)Nc2ccc(F)cc2)[C@@H](C)CN([C@@H](C)CO)C(=O)c2cc(NC(=O)Nc3ccccc3)ccc2O1	-16	0	0	45[16.7 µM]	0	x	x
C[C@H](CO)N1C[C@H](C)[C@@H](CN(C)C)Oc2ncc(-c3cccnc3)cc2C1=O	-3	1.7*	1	-16[16.7 µM]	x	0.075[42 µM]	i
c1ccc(Cc2nnc(-c3ccccc3)o2)cc1	x	x	x	-74	x	x	x
COc1ccc(NC(=O)N(C)C[C@H]2Oc3ccc(NS(=O)(=O)c4ccc(Cl)cc4)cc3C(=O)N([C@H](C)CO)C[C@H]2C)cc1	-7	1.4*	1	1[16.7 µM]	0	-0.034[42 µM]	i
CCc1cccc(C)c1NC(=O)CCCC(=O)O	x	x	x	-60	x	x	x
C[C@@H]1CN([C@H](C)CO)C(=O)c2cc(NS(=O)(=O)c3ccc(F)cc3)ccc2O[C@H]1CN(C)C(=O)Nc1ccc(C(F)(F)F)cc1	-2	0	-1	-3[16.7 µM]	0	x	x
COc1cccc(NC(=O)N[C@@H]2CC[C@@H](CC(=O)Nc3ccccc3)O[C@H]2CO)c1	0	22*	2	-12[16.7 µM]	0	0.26	i
N#Cc1cnn(-c2cc(Cl)ccc2Cl)c1N	-2	0	0	-1	x	x	x
Cc1ccc(S(=O)(=O)N(C)C[C@H]2Oc3ncc(Br)cc3C(=O)N([C@@H](C)CO)C[C@H]2C)cc1	2	5.3*	-1	23[16.7 µM]	0	0.11[42 µM]	i
O=C1COc2ccc(S(=O)(=O)N3CCCC3)cc2N1	6	1.5*	0	-6	x	0.026	i
C[C@H](CO)N1C[C@H](C)[C@H](CN(C)C(=O)Nc2ccc3c(c2)OCO3)Oc2cc(C3=CCCC3)ccc2S1(=O)=O	16	1.8*	1	-24[16.7 µM]	1	-0.49	i
C[C@@H]1CN([C@H](C)CO)C(=O)c2cccc(NS(=O)(=O)c3cccs3)c2O[C@@H]1CN(C)Cc1ccncc1	-19	0	-1	x	-1	x	x
Cc1cccc(C)c1OCC(=O)N/N=C/c1ccncc1	-2	0	-2	12	x	x	x
O=C(CN(Cc1ccccc1)S(=O)(=O)c1ccccc1)N/N=C/c1ccccc1C(=O)O	-3	2.3*	-1	-8	2	-0.1	i
CCNC(=O)C[C@H]1CC[C@@H]2[C@H](COc3ccc(NC(=O)NC(C)C)cc3C(=O)N2C)O1	-15	0	0	6[16.7 µM]	0	x	x
OC[C@@H]1[C@H](c2ccc(Br)cc2)[C@@H]2CN(Cc3cncnc3)CCCCN12	-16	2.4*	-1	x	0	0.059[42 µM]	i
C[C@@H]1CN([C@@H](C)CO)C(=O)c2cccc(NC(=O)C3CC3)c2O[C@H]1CN(C)Cc1ccc(-c2ccccc2)cc1	-4	0	-1	x	0	x	x
